# An excerpt weighted towards active compounds, which were near 3.5% of everything screened.
# RGS4 act: potentiators or activators of RGS4. B-score at 10 µM. AID 463111. HEK293 M3R/inducible RGS4, carbachol calcium flux Fluo4; stronger effect = lower value. 310,000 tested, 0.92% active;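 active = B-score of the integrated calcium signal more than 4 SD below the library mean, with starting fluorescence not abnormally high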;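 note: negative B-score means reduced calcium response which marks RGS4 activation or potentiation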
#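 Material: Inducible-RGS4 HEK293 cells carrying M3 receptor; also added: carbachol at ECmax as muscarinic agonist stimulus; incubation: compound preincubation 20 min at room temperature before agonist; signal: Fluo4-AM (2 µM) calcium-flux fluorescence, kinetic read; measure: integrated calcium ratio converted to B score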
# RGS4 inh: inhibitors of human RGS4; AID 463165; 310,000 tested, 0.45% active; HEK293 M3R/RGS4 inducible, Fluo-4 calcium flux; stronger effect = higher value; triggered by carbachol at its EC20; P49798; B-score at 10 µM;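 active = B-score, a plate-corrected calcium signal, over three deviations above library mean, with baseline fluorescence within five deviations of library mean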;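 note: RGS4 expression induced by doxycycline in cells with stable M3 receptor; B-score is computed from the integrated fluorescence ratio over baseline after carbachol; higher B-score means a larger calcium signal and so more RGS4 inhibition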
# Target sequence (P49798 whole entry, looked up): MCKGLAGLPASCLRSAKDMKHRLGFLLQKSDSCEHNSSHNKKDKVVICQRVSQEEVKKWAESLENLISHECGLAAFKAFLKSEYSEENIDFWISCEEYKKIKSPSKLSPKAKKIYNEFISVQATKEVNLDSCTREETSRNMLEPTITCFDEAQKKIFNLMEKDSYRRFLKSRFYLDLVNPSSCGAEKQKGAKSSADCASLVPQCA
# MrgX1 antagonist: antagonists of human MrgX1 receptor | 310,000 tested, 1.3% active | B-score at 10 µM | MRGX1-HEK293 calcium flux, Fluo-4, BAM8-22 antagonism; stronger effect = lower value;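 active = calcium-response B-score plate-corrected more than 3 library SD below zero, starting fluorescence within 5 deviations, no agonist response on first addition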;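 note: peak minus trough fluorescence over baseline after final BAM8-22 challenge near maximal dose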
# Target sequence (Q96LB2 whole entry, looked up): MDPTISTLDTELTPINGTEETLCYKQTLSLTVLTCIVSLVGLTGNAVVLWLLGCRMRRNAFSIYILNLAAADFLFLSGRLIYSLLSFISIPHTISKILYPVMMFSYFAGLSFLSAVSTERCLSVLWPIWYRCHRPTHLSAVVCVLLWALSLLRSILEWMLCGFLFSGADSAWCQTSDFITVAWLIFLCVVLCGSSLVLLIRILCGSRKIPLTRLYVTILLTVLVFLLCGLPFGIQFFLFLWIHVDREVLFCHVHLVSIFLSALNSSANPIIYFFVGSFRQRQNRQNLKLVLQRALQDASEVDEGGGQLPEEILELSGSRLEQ
# MrgX1 ag: activates human MrgX1 receptor signaling; Q96LB2; MrgX1-HEK293 cells, Fluo-4 calcium fluorescence, agonist mode; stronger effect = higher value; B-score at 10 µM; 310,000 tested, 0.44% active;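 active = calcium response B-score plate-corrected fluorescence ratio at least 3 library SD, with starting fluorescence B-score inside 5 SD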
#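 times = overnight plating, then 30 min 37 °C plus 30 min room-temperature dye loading | assay system = stable human MrgX1 HEK293 cell line | input = fifteen thousand cells per well | signal = kinetic calcium dye fluorescence, Fluo-4 NW | dosing = compound delivered in addition one of three | read-out = B-scored fluorescence response ratio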
# MrgX1 PAM: human MrgX1 positive allosteric modulation, primary screen. Q96LB2. AID 588675. 310,000 tested, 0.63% active. MrgX1-HEK293, Fluo-4 calcium flux, FDSS; stronger effect = higher value. B-score at 10 µM;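 active = plate-corrected calcium response at least 3 library SD above typical, normal starting fluorescence, not activating the receptor alone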;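 note: compound read alongside a low EC10 to EC30 dose of BAM8-22 agonist; peak minus trough fluorescence over baseline measured at the second addition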
# MrgX1 antag conf: reconfirmed antagonist of human MrgX1 receptor signaling; shares compounds with MrgX1 antagonist; MrgX1-HEK293, BAM8-22 calcium flux, Fluo-4; stronger effect = lower value; remaining BAM8-22 calcium response % of control (stronger effect = lower value), % at 10 µM; 2,300 tested, 19% active;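 active = remaining agonist calcium response no higher than 100% minus 3 SD of agonist-only control wells, with starting fluorescence near control levels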;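 note: agonist BAM8-22 given at a near maximal EC90 to ECmax level; peak minus minimum fluorescence divided by baseline after agonist addition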
# HEK293 Ca flux: counter-screen for MrgX1 antagonists: effect in parental HEK293 cells. shares compounds with MrgX1 antagonist. Fluo-4 calcium fluorescence, FDSS. fluorescence ratio F(max-min)/F0 at 10 µM. 4,000 tested, 2% active;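 active = duplicate-averaged calcium fluorescence ratio at least three times the standard deviation of buffer wells, a nonspecific response in parental cells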
# HEK293 Ca counter: MrgX1 allosteric activator counter-screen hit in parental HEK293 cells | shares compounds with MrgX1 antagonist | parental HEK293 calcium flux, Fluo-4 fluorescence ratio; stronger effect = higher value | fluorescence ratio F(max-min)/F0 at 10 µM | 4,000 tested, 0.4% active;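 active = calcium fluorescence ratio, averaged over duplicates, at least 3 SD of the buffer-well ratio, meaning a nonspecific response in receptor-free cells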;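 note: untransfected parental HEK293 lacking MrgX1 used as counterscreen for MrgX1 allosteric activators; fluorescence change taken during the second addition on a kinetic imager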
# HEK293 Ca cntr2: MrgX1 activator counter-screen hit in parental HEK293 cells; Fluo-4 calcium fluorescence (FDSS); stronger effect = higher value; shares compounds with MrgX1 antagonist; fluorescence ratio F(max-min)/F0 at 10 µM; AID 624115; 4,000 tested, 8.7% active;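 active = calcium fluorescence ratio at least three times the spread of buffer wells, meaning a non-specific response in parental cells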
# Active calls of the source: *; i = inactive; · = no result shown; ! = not confirmed by another sample.
SMILES,RGS4 act,RGS4 inh,MrgX1 antagonist,MrgX1 ag,MrgX1 PAM,MrgX1 antag conf,HEK293 Ca flux,HEK293 Ca counter,HEK293 Ca cntr2
CCC(CC)C(=O)Nc1cccc(C(=O)c2ccccc2)c1,i,i,i,i,i,·,·,·,·
CCOC(=O)C1CCCN(S(=O)(=O)c2nc3nc(C)cc(C)n3n2)C1 (configuration not stated),i,i,-5.8*,i,i,i,i,i,i
C[C@@]12C(=O)Nc3cc(F)ccc3C(=O)N1[C@H]1c3ccccc3OC[C@@H]1[C@@H]2c1ccccc1,·,·,-6.24*,i,i,82.4%*,i,i,i
Cc1ccc(OCC(=O)Oc2c(C)cccc2C)cc1C,i,i,i,i,i,·,·,·,·
Cc1ccc(C(=O)Nc2ccncc2)cc1S(=O)(=O)N1CCOCC1,i,i,-4.64*,i,i,i,i,i,63.7*
CC(CNC(=O)c1ccc(NC2=NC3CS(=O)(=O)CC3S2)cc1)c1ccccc1 (configuration not stated),i,i,-5.16*,i,i,i,i,i,i
COc1ccc(C(CNC(=O)c2cccc(S(=O)(=O)Nc3ccc(C)cc3)c2)N2CCOCC2)cc1 (configuration not stated),i,i,i,i,i,·,·,·,·
O=C(O)/C=C/C(=O)Nc1ccccc1SC(F)(F)F,i,i,i,i,i,·,·,·,·
Cc1occc1C(=O)Nc1cnn(CCCC(=O)O)c1,i,i,-4.9*,i,i,i,i,i,i
CCOC(=O)COc1ccc(S(=O)(=O)NCC2CCCO2)cc1 (configuration not stated),i,i,-4.72*,i,i,i,i,i,i
COC(=O)c1ccc(Nc2ncnc3c2cnn3-c2cccc(C)c2)cc1,i,i,-4.83*,i,i,i,i,i,i
CN(C)S(=O)(=O)c1cccc(C(=O)NCCCn2ccnc2)c1,i,i,i,i,i,·,·,·,·
CCOC(=O)c1nn(-c2sc(C(=O)OC)c(C)c2C(=O)OC)cc1O,i,i,-6.78*,i,i,61.6%*,i,i,i
CCOc1ccc(C(=O)CCC(=O)Nc2ccc(C)cn2)cc1,i,i,-5.67*,i,i,81.5%*,i,i,i
COc1ccc(-c2cc(C(=O)N3CCCCCC3)c3ccccc3n2)c(OC)c1,i,i,i,i,i,·,·,·,·
CS(=O)(=O)N(CC(=O)NCCSCc1ccco1)c1ccc(Cl)cc1,i,i,i,i,i,·,·,·,·
Cc1ccnc(Nc2nc(-c3ccc(Cl)cc3)cs2)c1,i,i,i,i,i,·,·,·,·
O=C(Nc1ccc2ccccc2n1)c1ccccc1Br,i,i,i,i,i,·,·,·,·
Cc1cc2oc(=O)cc(CN3CCN(S(=O)(=O)c4ccc5c(c4)OCCO5)CC3)c2cc1C,i,i,-8.61*,i,i,i,i,i,i
CCc1nnc(NS(=O)(=O)c2ccc(NC(=S)NC(=O)/C=C/c3ccccc3)cc2)s1,i,i,i,i,i,·,·,·,·
Cn1c(=O)c2nc(NCc3ccccc3)cnc2n(C)c1=O,i,i,i,i,i,·,·,·,·
Cc1ccc(S(=O)(=O)NCCC(=O)N2CCCCCCC2)cc1,i,i,i,i,i,·,·,·,·
S=C(NCc1ccc(Cl)cc1Cl)NC1CCCCC1,i,i,-4.59*,i,i,59.6%*,i,i,i
O=C(NC1CCCC1)c1ccc2c(c1)N(Cc1ccc(F)cc1)CCS2,i,i,i,i,i,·,·,·,·
COc1ccc(C(=O)NC(C)c2ccc(-n3ccnc3)cc2)c(OC)c1 (configuration not stated),i,i,-10.2*,i,i,i,i,i,i
SMILES,RGS4 act,RGS4 inh,MrgX1 antagonist,MrgX1 ag,MrgX1 PAM,MrgX1 antag conf,HEK293 Ca flux,HEK293 Ca counter,HEK293 Ca cntr2
CCSc1nc2sc3c(c2c(=O)n1CC)CC(C)(C)OC3,i,i,-7.06*,i,i,i,i,i,i
Nc1cc(=O)[nH]c(SCc2nnnn2-c2ccc(Cl)cc2)n1,i,i,-6.87*,i,i,i,i,i,i
O=C(Nc1ccc(Cl)c(Cl)c1)Nc1ccccc1NS(=O)(=O)c1cccs1,i,i,-7.26*,i,i,73.9%*,i,i,i
Cc1nn2c3c(cnc2c1-c1ccccc1)C(=O)CC(c1ccccc1)C3 (configuration not stated),i,i,-4.97*,i,i,i,i,i,i
Cc1ccc(C(=O)OCc2nnc(-c3ccccc3)o2)cc1S(=O)(=O)N1CCOCC1,i,i,-4.59*,i,i,82.8%*,i,i,i
O=C(Nc1ccccc1)Nc1ccccc1NS(=O)(=O)c1cccs1,i,i,i,i,i,·,·,·,·
CCOC(=O)N1CCN(C(=O)COC(=O)CNC(=O)c2ccc(C)cc2)CC1,i,i,i,i,i,·,·,·,·
O=C(COC(=O)CCc1c[nH]c2ccccc12)NC(c1ccccc1)c1ccccc1,i,i,i,i,i,·,·,·,·
Cc1cc(F)c(F)c(C(=O)N2CCC(C)CC2)c1Cl,i,i,i,i,i,·,·,·,·
CNCc1ccccc1OCC(=O)Nc1ccccc1,i,i,-4.59*,i,i,i,i,i,i
Cc1ccc2nc(SCCC#N)nc(C)c2c1,i,i,-8.06*,i,i,i,i,i,i
CN(C)CCNC(=O)c1ccc(Sc2ccc(Br)cc2)c([N+](=O)[O-])c1,i,i,i,i,i,·,·,·,·

# Compound activity as filed in PubChem BioAssay.
